Results on six compounds are retold here after article PMC3113562 (Nucleic Acids Research, 2011).

Like-named read-outs stand apart in the source and are kept apart here.

For data set [1], the target named is T1, human 8-oxoguanine DNA glycosylase (OGG1) (Homo sapiens, UniProt O15527). The data set is classed as biochemical. Particulars: for ΔΔG° cognate vs non-cognate ligand: from ratio of Ki values, T = 310 K; for increase in the affinity for OGG1 vs the corresponding non-cognate ligand: ratio of Ki (KM) values, vs dGMP, ss G11 or ds G11. In a few lines: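 Recombinant human OGG1 from E. coli BL21(DE3), with active enzyme titrated by burst-phase kinetics. Reaction: 0.5 nM enzyme and 22 nM (2 × KM) oxoG ds substrate in 50 mM Tris–HCl pH 7.5, 100 mM NaCl, 1 mM EDTA, 1 mM DTT, 37°C, 2–10 min, NaOH-quenched. Competitor spans 0.1–10 × I50. Ki = I50/3; ΔG° = –RT ln Kd (310 K); ΔΔG° from differences.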
T1 sequence (O15527 whole entry): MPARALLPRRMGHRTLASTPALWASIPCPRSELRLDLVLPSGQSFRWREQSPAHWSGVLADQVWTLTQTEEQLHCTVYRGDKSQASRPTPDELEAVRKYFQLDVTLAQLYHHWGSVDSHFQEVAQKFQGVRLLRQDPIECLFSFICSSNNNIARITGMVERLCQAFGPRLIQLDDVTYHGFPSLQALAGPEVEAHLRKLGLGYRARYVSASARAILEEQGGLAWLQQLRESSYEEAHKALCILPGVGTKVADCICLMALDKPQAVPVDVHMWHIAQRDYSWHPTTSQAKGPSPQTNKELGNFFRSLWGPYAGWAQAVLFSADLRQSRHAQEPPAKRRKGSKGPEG

Data set [2] addresses T1, human 8-oxoguanine DNA glycosylase (OGG1). The settings on record: cited from earlier work.
Data set [3] has as its system E. coli 8-oxoguanine DNA glycosylase (Fpg). Particulars: read-out: Ki (Fpg); cited from earlier work.
Setting [4] is: read-out: Ki (affinity for OGG1).

For orientation: Ki means a measure of affinity in units of concentration, obtained from inhibition or displacement. In data set [1], `O=P(O)(O)O` [Pi, orthophosphate, reference compound] returned a Ki of 68000 µM.

As to `Nc1nc2c([nH]c(=O)n2[C@H]2C[C@H](O)[C@@H](COP(=O)(O)O)O2)c(=O)[nH]1` [oxo-dGMP, reference compound], in data set [1], the “ΔΔG° cognate vs non-cognate ligand” value is -0.8 kcal/mol and the “increase in the affinity for OGG1 vs the corresponding non-cognate ligand” value is 4.1 fold. The “tighter binding than one non-cognate d(pN)n unit within DNA” value in data set [1] (vs extrapolated Ki = 12 mM) was approximately 7.5 fold. Moreover, the “cleavage by OGG1” value in data set [2] is given as “not cleaved”.

As to “dCdp(TCTCCCTTCGCTCCTTTCCTCT) (5'-dC with phosphate prefix in name, chemistry otherwise not given here) [G11]”, the Ki in data set [1] (setting [4]) was 20 µM; in data set [3], 10 µM.

dCdp(TCTCCCTTCXCTCCTTTCCTCT) [OG11]: in data set [1], the “ΔΔG° cognate vs non-cognate ligand” value was approximately -3.3 kcal/mol and the “increase in the affinity for OGG1 vs the corresponding non-cognate ligand” value was 250 fold. Moreover, the Ki in data set [1] (setting [4]) came out at 0.08 µM. Further, the “cleavage by OGG1” value in data set [2] is reported as “not cleaved”.

Turning to r(pA)10, the inhibition constant Ki in data set [1] (setting [4]) stood at 140 µM.

Consider r(pC)10, for which the inhibitory constant (Ki) in data set [1] (setting [4]) was determined as 130 µM.
